Measured values from different studies.
Protocols differ between the studies behind these lines.
CYP2C8: Cytochrome P450 2C8 (CYP2C8, Homo sapiens, UniProt P10632)
ENAH: Protein enabled homolog (ENAH, UniProt Q8N8S7)
CYP2C9: Cytochrome P450 2C9 (CYP2C9, Homo sapiens, UniProt P11712)
DPP4: Dipeptidyl peptidase 4 (DPP4, Homo sapiens, UniProt P27487)

| SMILES | target | test | system | setting | endpoint | result |
| --- | --- | --- | --- | --- | --- | --- |
| CO[C@]1(C(=O)N[C@@H](C)c2ccc(-n3cc(F)cn3)nc2)CC[C@H](c2nc(C)cc(Nc3cc(C)[nH]n3)n2)CC1 | CYP2C8 | enzyme activity, inhibitor | human, liver microsomes | – | Ki | 9.6 µM |
| Cn1nc2c(=O)n(C3CC3)cnc2c1[C@](O)(c1cnc(C(F)(F)F)c(Cl)c1)C(F)(F)F | CYP2C8 | enzyme activity, inhibitor | human, liver microsomes | pH 7.4 | IC50 | > 20 µM |
| CC[C@H](C)[C@H](NC(=O)[C@H](Cc1c[nH]cn1)NC(=O)[C@@H](N)CCC(=O)O)C(=O)N1CCC[C@H]1C(=O)N1CCC[C@H]1C(=O)N1CCC[C@H]1C(=O)N1CCC[C@H]1C(=O)N[C@@H](CCCNC(=N)N)C(=O)N1CCC[C@H]1C(=O)N1CCC[C@H]1C(=O)N[C@@H](CCCCN)C(=O)N[C@@H](CCCNC(=N)N)C(=O)O | ENAH | binding, FP | – | – | Kd | 13 µM |
| CC[C@@](N)(c1cnc(C(F)(F)F)c(Cl)c1)c1c2ncn(C3CC3)c(=O)c2nn1C | CYP2C9 | enzyme activity, inhibitor | human, liver microsomes | pH 7.4 | IC50 | > 20 µM |
| Cn1cncc1[C@@](N)(c1ccc(Cl)cc1)c1ccc2c(c1)c(-c1cccc(Cl)c1)cc(=O)n2C | CYP2C9 | enzyme activity, inhibitor | human, liver microsomes | – | Ki | 0.35 µM |
| C=C(F)C(=O)N1CCN(c2nc(OC[C@@H]3CCCN3C)nc3c2CCN(c2cccc4cccc(Cl)c24)C3)C[C@@H]1CC#N | CYP2C9 | enzyme activity, inhibitor | human, liver microsomes | – | Ki | 3.2 µM |
| Cn1c(=O)cc(N2CCC(N)CC2)n(Cc2nc3ccccc3c(=O)n2-c2ccc(F)c(Cl)c2)c1=O | DPP4 | enzyme activity, inhibitor | – | – | IC50 | 35.7 µM |
| CN(C)c1ncnc2c1ncn2[C@@H]1O[C@H](CCl)[C@@H](NC(=O)[C@H](CSC(c2ccccc2)c2ccccc2)NC(=O)OC(C)(C)C)[C@H]1O | Aminopeptidase N (ANPEP, Homo sapiens, UniProt P15144) | enzyme activity, inhibitor, fluorescence | – | – | IC50 | > 100 µM |
| Cn1c(=O)cc(N2CCC(N)CC2)n(Cc2nc3ccc(Br)cc3c(=O)n2-c2cccc(F)c2)c1=O | DPP4 | enzyme activity, inhibitor | – | – | IC50 | 22.1 µM |
| Cn1nc2c(=O)n(C3CC3)ccc2c1[C@](O)(c1cnc(C(F)(F)F)c(Cl)c1)C(F)(F)F | CYP2C8 | enzyme activity, inhibitor | human, liver microsomes | pH 7.4 | IC50 | > 20 µM |
| Cn1c(=O)cc(N2CCC(N)CC2)n(Cc2nc3ccc(Br)cc3c(=O)n2-c2ccc(Br)cc2)c1=O | DPP4 | enzyme activity, inhibitor | – | – | IC50 | 11.2 µM |
| CSCC[C@H](NC(=O)[C@H](CCC(=O)O)NC(=O)[C@H](CS)NC(=O)[C@H](CO)NC(=O)[C@H](CC(C)C)NC(=O)[C@H](CCC(=O)O)NC(=O)[C@@H](N)CCC(=O)O)C(=O)N[C@@H](CCC(=O)O)C(=O)NCC(=O)N[C@@H](CC(N)=O)C(=O)N[C@@H](CC(C)C)C(=O)N[C@@H](CCC(=O)O)C(=O)N[C@@H](Cc1c[nH]cn1)C(=O)N[C@@H](CC(C)C)C(=O)N1CCC[C@H]1C(=O)N1CCC[C@H]1C(=O)N1CCC[C@H]1C(=O)N1CCC[C@H]1C(=O)N[C@@H](CCSC)C(=O)N[C@@H](CCC(=O)O)C(=O)N[C@H](C(=O)N[C@@H](CC(C)C)C(=O)N[C@@H](CCSC)C(=O)N[C@@H](CC(=O)O)C(=O)N[C@@H](CCCCN)C(=O)N[C@@H](CO)C(=O)N[C@@H](Cc1ccccc1)C(=O)N[C@@H](C)C(=O)N[C@@H](CO)C(=O)N[C@@H](CC(C)C)C(=O)N[C@@H](CCC(=O)O)C(=O)N[C@@H](CO)C(=O)N1CCC[C@H]1C(=O)N[C@@H](CCC(=O)O)C(=O)N[C@@H](CO)C(=O)O)C(C)C | ENAH | binding, fluorescence | – | – | Kd | 3.1 µM |
| COc1cc(O)c2c(c1)C(=O)c1cc(C)cc(O)c1C2=O | CYP2C9 | enzyme activity, inhibitor | human, liver microsomes | pH 7.4 | Ki | 3.69 µM |
